Data: ChEMBL document CHEMBL3259656, “Discovery of AZD3199, An Inhaled Ultralong Acting β2 Receptor Agonist with Rapid Onset of Action” (ACS Med Chem Lett, 2014)
The source made the active and inactive calls. The calls are words filed in the database; no cut-off is given here.

Tests used:
[1] = target: Beta-2 adrenergic receptor (Homo sapiens, UniProt P07550); assay: Agonist activity at human beta-2 adrenergic receptor expressed in human H292 cells assessed as accumulation of intracellular cAMP after 1 hr by AlphaScreen assay; type: functional, cell-based
Sequence of Beta-2 adrenergic receptor (P07550 whole entry): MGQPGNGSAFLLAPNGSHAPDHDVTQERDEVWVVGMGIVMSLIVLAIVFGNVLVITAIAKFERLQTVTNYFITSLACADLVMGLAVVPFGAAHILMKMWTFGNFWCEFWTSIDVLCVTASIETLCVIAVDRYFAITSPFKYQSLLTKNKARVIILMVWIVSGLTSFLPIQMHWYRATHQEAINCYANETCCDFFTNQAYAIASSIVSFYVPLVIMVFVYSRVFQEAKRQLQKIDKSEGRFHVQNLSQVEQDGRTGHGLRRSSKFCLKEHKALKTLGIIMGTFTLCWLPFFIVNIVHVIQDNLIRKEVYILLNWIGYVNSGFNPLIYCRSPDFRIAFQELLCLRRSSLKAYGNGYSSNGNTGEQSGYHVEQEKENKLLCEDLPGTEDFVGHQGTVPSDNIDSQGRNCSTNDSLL

Cavia porcellus [2] = assay: Toxicity in iv dosed guinea pig assessed as change in plasma potassium level up to 60 mins; type: organism-based; details: in vivo, 1 h
Cavia porcellus [3] = assay: Bronchoprotective activity in guinea pig assessed as inhibition of histamine-induced bronchoconstriction at ED80 administered intratracheally after 4 to 24 hrs relative to control; type: functional, organism-based
Summary of the method: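 Guinea pigs received a single intratracheal dose of agonist. Histamine-induced bronchoconstriction was measured at several time points after dosing, up to 24 h. Bronchoprotection was expressed as inhibition relative to control animals.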

D(2) dopamine receptor [4] = target: T1, D(2) dopamine receptor (Homo sapiens, UniProt P14416); assay: Partial agonist activity at human recombinant dopamine D2S receptor expressed in HEK cells by GTPgammaS binding assay; type: functional, cell-based; details: HEK293
T1 sequence (P14416 whole entry): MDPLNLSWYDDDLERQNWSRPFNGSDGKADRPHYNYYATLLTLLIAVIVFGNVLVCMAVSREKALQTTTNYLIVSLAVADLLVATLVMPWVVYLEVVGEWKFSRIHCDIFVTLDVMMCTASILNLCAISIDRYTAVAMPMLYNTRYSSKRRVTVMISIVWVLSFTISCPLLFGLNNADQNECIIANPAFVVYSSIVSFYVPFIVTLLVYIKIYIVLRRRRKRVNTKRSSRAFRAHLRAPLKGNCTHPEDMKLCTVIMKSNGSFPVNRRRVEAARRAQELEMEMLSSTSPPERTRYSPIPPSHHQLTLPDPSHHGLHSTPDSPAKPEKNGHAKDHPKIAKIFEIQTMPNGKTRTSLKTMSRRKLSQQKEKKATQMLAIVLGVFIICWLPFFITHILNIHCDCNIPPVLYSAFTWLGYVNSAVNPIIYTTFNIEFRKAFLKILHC

Oryctolagus cuniculus [5] = species: Oryctolagus cuniculus; assay: Agonist activity at rabbit recombinant beta-2 adrenergic receptor assessed as cAMP accumulation by cell-based assay
[6] = Oral bioavailability in dog; type: ADME, organism-based, Canis lupus familiaris; details: in vivo
[7] = Intrinsic clearance in rat measured per million cells; type: ADME
[8] = target: T2, Alpha-1D adrenergic receptor (Homo sapiens) (UniProt P25100); assay: Agonist activity at human recombinant alpha-1D adrenergic receptor expressed in HEK cells assessed as intracellular calcium response; details: HEK293
T2 sequence (whole entry): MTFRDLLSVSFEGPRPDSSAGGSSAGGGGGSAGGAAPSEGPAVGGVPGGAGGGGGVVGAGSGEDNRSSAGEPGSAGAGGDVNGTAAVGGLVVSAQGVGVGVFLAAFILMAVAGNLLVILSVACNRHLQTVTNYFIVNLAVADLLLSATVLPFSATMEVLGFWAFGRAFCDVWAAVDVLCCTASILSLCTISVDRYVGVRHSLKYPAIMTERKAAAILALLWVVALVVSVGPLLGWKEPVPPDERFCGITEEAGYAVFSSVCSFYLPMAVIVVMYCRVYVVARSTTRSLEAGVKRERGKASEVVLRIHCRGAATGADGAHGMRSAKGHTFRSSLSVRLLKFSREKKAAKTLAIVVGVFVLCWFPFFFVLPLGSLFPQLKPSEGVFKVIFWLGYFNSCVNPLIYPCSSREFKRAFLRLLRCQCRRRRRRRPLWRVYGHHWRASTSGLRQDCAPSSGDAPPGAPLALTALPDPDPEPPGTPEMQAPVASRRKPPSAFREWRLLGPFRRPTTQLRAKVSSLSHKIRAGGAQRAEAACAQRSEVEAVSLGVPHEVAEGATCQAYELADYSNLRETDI

Cavia porcellus [9] = assay: Bronchoprotective activity in guinea pig assessed as inhibition of histamine-induced bronchoconstriction at ED80 administered intratracheally after 24 hrs relative to control; type: functional
Summary of the method: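 Guinea pigs received a single intratracheal dose, set from a dose–response in the same histamine-induced bronchoconstriction model. Histamine challenge was given at several times after dosing, and inhibition of bronchoconstriction was measured. Bronchoprotection at 24 h was expressed relative to control animals.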

[10] = target: Beta-2 adrenergic receptor (Rattus norvegicus) (UniProt P10608); assay: Intrinsic activity at beta-2 adrenergic receptor in rat C6 cells; type: cell-based
Sequence of Beta-2 adrenergic receptor (Rattus norvegicus) (P10608 whole entry, looked up): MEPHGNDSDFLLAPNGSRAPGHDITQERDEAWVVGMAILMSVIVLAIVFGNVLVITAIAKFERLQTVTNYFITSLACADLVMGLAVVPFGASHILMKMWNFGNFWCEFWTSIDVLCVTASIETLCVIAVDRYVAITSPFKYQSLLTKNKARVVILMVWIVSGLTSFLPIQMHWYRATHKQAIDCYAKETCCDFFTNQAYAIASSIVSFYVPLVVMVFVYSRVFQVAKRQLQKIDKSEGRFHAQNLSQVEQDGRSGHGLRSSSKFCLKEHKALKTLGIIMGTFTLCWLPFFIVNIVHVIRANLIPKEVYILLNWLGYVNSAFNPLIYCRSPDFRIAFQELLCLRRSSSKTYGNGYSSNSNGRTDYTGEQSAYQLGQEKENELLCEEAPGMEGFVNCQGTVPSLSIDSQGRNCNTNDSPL

[11] = Oral bioavailability in rat; type: ADME, organism-based; details: in vivo
[12] = target: Beta-2 adrenergic receptor (Canis lupus familiaris) (UniProt P54833); assay: Agonist activity at dog recombinant beta-2 adrenergic receptor assessed as cAMP accumulation by cell-based assay; type: functional
Sequence of Beta-2 adrenergic receptor (Canis lupus familiaris) (P54833 whole entry, looked up): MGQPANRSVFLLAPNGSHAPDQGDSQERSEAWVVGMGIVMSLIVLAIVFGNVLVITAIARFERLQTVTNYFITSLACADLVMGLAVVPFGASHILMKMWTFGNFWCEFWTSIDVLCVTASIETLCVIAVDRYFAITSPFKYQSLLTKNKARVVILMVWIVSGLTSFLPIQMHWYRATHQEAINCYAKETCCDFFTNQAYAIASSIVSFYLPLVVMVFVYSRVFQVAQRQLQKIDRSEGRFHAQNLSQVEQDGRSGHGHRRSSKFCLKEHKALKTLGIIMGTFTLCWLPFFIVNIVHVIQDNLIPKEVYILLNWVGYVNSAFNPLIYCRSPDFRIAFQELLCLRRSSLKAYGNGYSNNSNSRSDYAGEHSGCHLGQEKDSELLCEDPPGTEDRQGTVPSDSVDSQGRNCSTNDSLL

[13] = Terminal half life in iv dosed dog; type: ADME, organism-based, Canis lupus familiaris; details: in vivo, read-out: beta t1/2 (converted)
[14] = Terminal half life in iv dosed rat; type: ADME, organism-based; details: in vivo, read-out: beta t1/2 (converted)
[15] = target: Beta-2 adrenergic receptor (Mus musculus) (UniProt P18762); assay: Intrinsic activity at mouse recombinant beta-2 adrenergic receptor
Sequence of Beta-2 adrenergic receptor (Mus musculus) (P18762 whole entry, looked up): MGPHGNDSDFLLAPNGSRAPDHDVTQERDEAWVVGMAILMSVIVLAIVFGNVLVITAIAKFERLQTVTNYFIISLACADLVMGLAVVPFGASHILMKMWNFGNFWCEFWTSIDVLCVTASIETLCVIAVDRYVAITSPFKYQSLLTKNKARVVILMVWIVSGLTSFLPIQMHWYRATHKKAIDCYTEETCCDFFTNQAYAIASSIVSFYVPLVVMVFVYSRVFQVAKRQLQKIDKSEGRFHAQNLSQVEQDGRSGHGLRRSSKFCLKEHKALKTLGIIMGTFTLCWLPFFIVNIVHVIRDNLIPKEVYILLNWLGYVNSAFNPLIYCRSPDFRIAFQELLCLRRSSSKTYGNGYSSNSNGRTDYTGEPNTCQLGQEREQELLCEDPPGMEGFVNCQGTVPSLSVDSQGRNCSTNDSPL

Cavia porcellus [16] = assay: Bronchoprotective activity in guinea pig assessed as inhibition of histamine-induced bronchoconstriction administered intratracheally after 2 hrs in presence of propanolol; type: functional, organism-based
Summary of the method: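 In the guinea pig histamine-induced bronchoconstriction model, propranolol was given at 1 mg/kg i.v. to check that the bronchoprotection was mediated through β2 receptors.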

[17] = Apparent volume of distribution in iv dosed dog; type: ADME, organism-based, Canis lupus familiaris; details: in vivo, read-out: Vz
Oryctolagus cuniculus [18] = species: Oryctolagus cuniculus; assay: Intrinsic activity at rabbit recombinant beta-2 adrenergic receptor
[19] = Terminal half life in iv dosed guinea pig; type: ADME, organism-based, Cavia porcellus; details: in vivo, read-out: beta t1/2 (converted)
[20] = target: Beta-2 adrenergic receptor (Canis lupus familiaris) (UniProt P54833); assay: Intrinsic activity at dog recombinant beta-2 adrenergic receptor
[21] = Apparent volume of distribution in iv dosed guinea pig; type: ADME, organism-based, Cavia porcellus; details: in vivo, read-out: Vz
[22] = target: Beta-2 adrenergic receptor (Rattus norvegicus) (UniProt P10608); assay: Agonist activity at beta-2 adrenergic receptor in rat C6 cells assessed as cAMP accumulation; type: functional, cell-based
[23] = target: Beta-2 adrenergic receptor (Mus musculus) (UniProt P18762); assay: Agonist activity at mouse recombinant beta-2 adrenergic receptor assessed as cAMP accumulation by cell-based assay; type: functional
Cavia porcellus [24] = assay: Bronchoprotective activity in guinea pig assessed as inhibition of histamine-induced bronchoconstriction administered intratracheally after 2 hrs; type: functional; details: inhaled or nasal
[25] = Apparent volume of distribution in iv dosed rat; type: ADME, organism-based; details: in vivo, read-out: Vz
D(2) dopamine receptor [26] = target: T1, D(2) dopamine receptor; assay: Agonist activity at human recombinant dopamine D2S receptor expressed in HEK cells by GTPgammaS binding assay; type: functional, HEK293
[27] = target: Beta-2 adrenergic receptor (Cavia porcellus) (UniProt Q8K4Z4); details: Trachea
Sequence of Beta-2 adrenergic receptor (Cavia porcellus) (Q8K4Z4 whole entry, looked up): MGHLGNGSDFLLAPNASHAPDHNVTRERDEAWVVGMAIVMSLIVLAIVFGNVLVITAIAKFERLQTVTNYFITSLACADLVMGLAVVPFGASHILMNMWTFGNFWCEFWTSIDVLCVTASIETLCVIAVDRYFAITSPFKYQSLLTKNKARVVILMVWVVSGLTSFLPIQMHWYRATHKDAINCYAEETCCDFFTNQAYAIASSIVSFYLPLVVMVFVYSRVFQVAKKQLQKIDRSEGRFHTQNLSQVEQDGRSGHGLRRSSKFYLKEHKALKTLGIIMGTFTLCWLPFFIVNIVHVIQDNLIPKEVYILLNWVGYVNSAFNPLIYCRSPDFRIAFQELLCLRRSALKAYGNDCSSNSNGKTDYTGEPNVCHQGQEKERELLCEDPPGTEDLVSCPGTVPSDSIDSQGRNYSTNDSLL

## CC(C)N(C)CCCN(CCNCCc1ccc(O)c2[nH]c(=O)sc12)C(=O)CCOCCc1cccc(Cl)c1
[1]
  EC50: 5.01 nM

## O=C(CCOCCc1cccc(Cl)c1)N(CCNCCc1ccc(O)c2[nH]c(=O)sc12)CCN1CCCCC1
[1]
  EC50: 12.6 nM

## CCN(CC)CCN(CCNCCc1ccc(O)c2[nH]c(=O)sc12)C(=O)CCOCCc1cccc(OC)c1
[1]
  EC50: 7.94 nM

## CC(C)(C)NCC(O)c1ccc(O)c(CO)c1 (stereo unspecified) [ALBUTEROL]
Cavia porcellus [2]
  Activity: Toxic

## CN(CCCN(CCNCCc1ccc(O)c2[nH]c(=O)sc12)C(=O)CCOCCc1cccc(Cl)c1)C1CC1
[1]
  EC50: 7.94 nM

## CN(C)CCCN(CCNCCc1ccc(O)c2[nH]c(=O)sc12)C(=O)CCOCCc1ccccc1
[1]
  EC50: 15.8 nM

## OCc1cc(C(O)CNCCCCCCOCCCCc2ccccc2)ccc1O (stereo unspecified)
Cavia porcellus [3]
  inhibition: Active

## CCN(C)CCCN(CCNCCc1ccc(O)c2[nH]c(=O)sc12)C(=O)CCOCCc1cccc(Cl)c1
[1]
  EC50: 10 nM

## Br.CCN(CC)CCN(CCNCCc1ccc(O)c2[nH]c(=O)sc12)C(=O)CCOCCc1cccc2ccccc12
D(2) dopamine receptor [4]
  Activity: Active
Oryctolagus cuniculus [5]
  Activity: Active
[6]
  bioavailability: < 2%
[7]
  hepatocyte CLint: 105 µL/min/1e6 cells
[8]
  Activity: inactive
Cavia porcellus [9]
  inhibition (INH): 58%
[10]
  Activity: Active
[11]
  bioavailability: < 2%
[12]
  Activity: Active
[13]
  half-life: 18 h
[14]
  half-life: 11 h
[15]
  Activity: Active
Cavia porcellus [16]
  Activity: inactive
Cavia porcellus [2]
  Activity: Toxic
[17]
  Vd: 17 L/kg
Oryctolagus cuniculus [18]
  Activity: Active
[19]
  half-life: 17 h
[20]
  Activity: Active
[21]
  Vd: 22 L/kg
[22]
  Activity: Active
[23]
  Activity: Active
Cavia porcellus [24]
  ED80: 0.027 mg/kg
[25]
  Vd: 23 L/kg

## CN(C)CCN(CCNCCc1ccc(O)c2[nH]c(=O)sc12)C(=O)CCOCCc1ccccc1
[1]
  EC50: 6.31 nM

## CCN(CC)CCN(CCNCCc1ccc(O)c2[nH]c(=O)sc12)C(=O)CCOCCc1cccc(Cl)c1
[1]
  EC50: 6.31 nM

## NCCCN(CCNCCc1ccc(O)c2[nH]c(=O)sc12)C(=O)CCOCCc1ccccc1
[1]
  EC50: 316 nM

## O=c1[nH]c2c(O)ccc(CCNCCS(=O)(=O)CCCOCCc3ccccc3)c2s1 [SIBENADET]
D(2) dopamine receptor [26]
  EC50: 2 nM

## CCc1cc2c(cc1CC)CC(NC[C@H](O)c1ccc(O)c3[nH]c(=O)ccc13)C2
[27]
  pA50: 7.7
